Measured values taken from ChEMBL document CHEMBL4014285, “Novel, highly potent systemic glucokinase activators for the treatment of Type 2 Diabetes Mellitus” (Bioorg Med Chem Lett, 2017).
≈ marks a conversion by molar mass, not a printed value. Calls of active or inactive are those of the source. The calls are words filed in the database; no cut-off is given here.

Experiments:
[1] = biological target: T1, Hexokinase-4 (Homo sapiens) (UniProt P35557); assay: Activation of recombinant human glucokinase assessed as conversion of D-glucose to D-glucose-6-phosphate in presence of 2.5 mM glucose by G6PDH coupled spectrophotometric assay relative to control
T1 sequence (whole entry): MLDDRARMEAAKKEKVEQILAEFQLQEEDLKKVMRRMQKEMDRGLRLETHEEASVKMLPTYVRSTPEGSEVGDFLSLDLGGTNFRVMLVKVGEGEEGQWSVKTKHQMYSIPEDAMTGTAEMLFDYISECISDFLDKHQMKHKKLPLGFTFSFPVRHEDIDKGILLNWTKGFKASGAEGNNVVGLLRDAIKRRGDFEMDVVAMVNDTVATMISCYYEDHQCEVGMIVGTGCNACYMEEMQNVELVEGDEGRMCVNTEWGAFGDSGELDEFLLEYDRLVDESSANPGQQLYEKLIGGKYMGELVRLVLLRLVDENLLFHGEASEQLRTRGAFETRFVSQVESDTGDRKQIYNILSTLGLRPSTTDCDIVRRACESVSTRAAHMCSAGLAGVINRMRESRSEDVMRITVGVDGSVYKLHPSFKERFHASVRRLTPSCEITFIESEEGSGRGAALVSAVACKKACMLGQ
Summary of the method: (§1)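 Recombinant human GK; ATP-dependent D-glucose-6-phosphate formation from D-glucose at 2.5 or 10 mM, read by continuous glucose-6-phosphate dehydrogenase coupled spectrophotometry. Activators titrated at 1% DMSO final, DMSO as control. EC50 = concentration giving half of maximal increase in product formation; maximum activity expressed as percent velocity increase vs DMSO at saturating activator. Single titration.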

[2] = biological target: T1, Hexokinase-4 (Homo sapiens); assay: Activation of recombinant human glucokinase assessed as conversion of D-glucose to D-glucose-6-phosphate in presence of 10 mM glucose by G6PDH coupled spectrophotometric assay relative to control; summary of the method: as §1
[3] = test system: Mus musculus; assay: Antidiabetic activity in HFD-fed C57BL/6 mouse assessed as decrease in blood glucose level at 0.03 mg/kg, po measured after 30 mins; assay type: functional, organism-based
Summary of the method: (§2)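 C57BL/6 mice fed high fat diet for 3 weeks, baseline blood glucose ~200 mg/dl, dosed orally at 0.01, 0.03 and 0.1 mg/kg. Blood glucose followed from 30 min through 4 h post dose, with blood glucose AUC over the period; plasma insulin also measured.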

[4] = test system: Mus musculus; assay: Antidiabetic activity in HFD-fed C57BL/6 mouse assessed as reduction in blood glucose AUC at 0.03 to 0.1 mg/kg, po measured at 4 hrs post dose; assay type: functional, organism-based; summary of the method: as §2
[5] = test system: Mus musculus; assay: Antidiabetic activity in HFD-fed C57BL/6 mouse assessed as increase in plasma insulin level at 0.03 to 0.1 mg/kg, po; assay type: functional, organism-based; summary of the method: as §2
[6] = biological target: T2, Hexokinase-4 (Homo sapiens, UniProt P35557); assay: Activation of recombinant human glucokinase assessed as conversion of D-glucose to D-glucose-6-phosphate in presence of 2.5 mM glucose by G6PDH coupled spectrophotometric assay; summary of the method: as §1
T2 sequence (P35557 whole entry): T1 sequence (whole entry)

[7] = biological target: T2, Hexokinase-4; assay: Activation of recombinant human glucokinase assessed as conversion of D-glucose to D-glucose-6-phosphate in presence of 10 mM glucose by G6PDH coupled spectrophotometric assay; summary of the method: as §1
[8] = biological target: T3, Hexokinase-4 (Rattus norvegicus, UniProt P17712); assay: Activation of glucokinase in rat INS-1 cells assessed as increase in D-2-deoxyglucose-6-phosphate level in presence of D-2-deoxyglucose by HILIC LC-MS method; assay type: cell-based
T3 sequence (P17712 whole entry): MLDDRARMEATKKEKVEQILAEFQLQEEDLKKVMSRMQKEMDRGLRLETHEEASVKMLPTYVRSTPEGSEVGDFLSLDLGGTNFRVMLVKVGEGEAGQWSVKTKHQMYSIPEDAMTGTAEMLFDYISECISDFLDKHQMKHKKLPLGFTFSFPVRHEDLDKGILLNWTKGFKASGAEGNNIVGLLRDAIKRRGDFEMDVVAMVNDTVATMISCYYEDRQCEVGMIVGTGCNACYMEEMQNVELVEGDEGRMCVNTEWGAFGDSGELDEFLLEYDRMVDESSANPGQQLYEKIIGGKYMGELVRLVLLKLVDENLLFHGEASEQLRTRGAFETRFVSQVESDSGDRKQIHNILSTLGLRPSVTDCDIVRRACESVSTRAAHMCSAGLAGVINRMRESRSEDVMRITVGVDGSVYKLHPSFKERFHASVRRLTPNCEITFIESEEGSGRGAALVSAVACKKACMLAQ
Summary of the method: (§3)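 GKACA cell assay in rat INS-1 Clone-13 insulinoma cells or freshly isolated primary rat hepatocytes; intracellular D-2-deoxyglucose-6-phosphate formed from exogenous D-2-deoxyglucose quantified by HILIC LC-MS; EC50 from a single titration.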

[9] = biological target: T3, Hexokinase-4; assay: Activation of glucokinase in primary rat hepatocytes assessed as increase in D-2-deoxyglucose-6-phosphate level in presence of D-2-deoxyglucose by HILIC LC-MS method; assay type: cell-based; summary of the method: as §3
[10] = Solubility of the compound at pH 7; assay type: physicochemical; details: buffer
[11] = Solubility of the compound at pH 2; assay type: physicochemical; details: buffer
[12] = Stability of compound in human liver microsomes assessed as compound remaining at 1 uM measured after 30 mins; assay type: ADME, microsome; details: read-out: Stability
Summary of the method: (§4)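 Human or rat liver microsome preparations incubated with compound; percent parent remaining after 30 min.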

[13] = Stability of compound in rat liver microsomes assessed as compound remaining at 1 uM measured after 30 mins; assay type: ADME, microsome; details: read-out: Stability; summary of the method: as §4
[14] = Unbound fraction in human plasma; assay type: ADME, cell-free
Summary of the method: (§5)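 Unbound fraction determined in 100% human or C57BL/6 mouse plasma.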

[15] = Unbound fraction in C57BL/6 mouse plasma; assay type: ADME, cell-free; summary of the method: as §5
[16] = Apparent permeability in pig LLC-PK1 cells; assay type: ADME, cell-based, Sus scrofa
[17] = Apparent permeability in MDCK cells; assay type: ADME, cell-based, Canis lupus familiaris; details: dog
[18] = Clearance in rat; assay type: ADME; details: in vivo
[19] = Volume of distribution at steady state in rat; assay type: ADME; details: in vivo, read-out: Vdss
[20] = Half life in rat; assay type: ADME; details: in vivo
[21] = Mean residence time in rat; assay type: ADME; details: in vivo
[22] = organism: Rattus norvegicus; assay: Dose normalized AUC in rat; assay type: ADME; details: in vivo
[23] = organism: Rattus norvegicus; assay: Dose normalized Cmax in rat; assay type: ADME; details: in vivo
[24] = Oral bioavailability in rat; assay type: ADME, organism-based; details: in vivo
[25] = Total drug level in HFD-fed C57BL/6 mouse plasma at 0.01 mg/kg, po measured at 4 hrs post dose; assay type: ADME, organism-based
Summary of the method: (§6)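 3-week high fat diet-fed C57BL/6 mice given 0.01, 0.03 or 0.10 mg/kg orally; total (bound plus unbound) drug concentration in plasma sampled 4 h after dosing.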

[26] = Total drug level in HFD-fed C57BL/6 mouse plasma at 0.03 mg/kg, po measured at 4 hrs post dose; assay type: ADME, organism-based; summary of the method: as §6
[27] = Total drug level in HFD-fed C57BL/6 mouse plasma at 0.10 mg/kg, po measured at 4 hrs post dose; assay type: ADME, organism-based; details: 0.1 mg/kg; summary of the method: as §6
[28] = test system: Plasma; assay: Total drug level in po dosed HFD-fed C57BL/6 mouse plasma measured at 4 hrs post dose; assay type: ADME, organism-based; details: in vivo; summary of the method: as §6

Row | Structure (SMILES) | %max [1] [%] | %max [2] [%] | EC50 [6] [nM] | EC50 [7] [nM] | EC50 [8] [nM] | EC50 [9] [nM] | also measured
1 | CN1C(=O)CCC1c1cc2[nH]c(-c3ccccn3)cc2cc1Oc1ccc(S(C)(=O)=O)nc1 (stereo in doubt; 1-en) | 628 | 158 |  |  |  |  | 
2 | Cc1cnc(-c2cc3cc(Oc4ccc(S(C)(=O)=O)nc4)c(C4CCC(=O)N4C)cc3[nH]2)s1 (stereo in doubt; 2-en) | 482 | 132 |  |  |  |  | 
3 | CN1C(=O)CCC1c1cc2[nH]c(-c3ccccn3)cc2cc1Oc1ccc(S(C)(=O)=O)nc1 (single isomer, unassigned; ent-1) [listing 1 of 2 here] | 784 | 193 |  |  |  |  | Activity [3]: Active; Activity [4]: Active; Activity [5]: Active
4 | CCS(=O)(=O)c1ccc(Oc2cc3cc(-c4ccc(C(F)(F)F)cn4)[nH]c3cc2C2CCC(=O)N2C)cc1 (stereo not drawn) | 602 | 158 | 2 | 1.4 | 1.7 | 174 | 
5 | CN1C(=O)CCC1c1cc2[nH]c(-c3cnccn3)cc2cc1Oc1ccc(S(C)(=O)=O)nc1 (stereo in doubt; 3) |  |  | 4.5 | 4.2 | 7.2 | 23 | 
6 | CN1C(=O)CCC1c1cc2[nH]c(-c3cnccn3)cc2cc1Oc1ccc(S(C)(=O)=O)nc1 (stereo in doubt; 3-en) [listing 1 of 2 here] | 577 | 155 |  |  |  |  | 
7 | CN1C(=O)CCC1c1cc2[nH]c(-c3cnccn3)cc2cc1Oc1ccc(S(C)(=O)=O)nc1 (stereo in doubt; 3-en) [listing 2 of 2 here] |  |  | 48 | 18 | 247 | 1510 | 

The next lines start with results.

Row | %max [1] [%] | %max [2] [%] | EC50 [6] [nM] | EC50 [7] [nM] | EC50 [8] [nM] | EC50 [9] [nM] | Structure (SMILES) | also measured
8 |  |  | 3.7 | 2.4 | 0.9 | 7.5 | CN1C(=O)CCC1c1cc2[nH]c(-c3ccccn3)cc2cc1Oc1ccc(S(C)(=O)=O)nc1 (single isomer, unassigned; ent-1) [listing 2 of 2 here] | solubility [10]: 142 µM (≈ 65.7 µg/mL); solubility [11]: 194 µM (≈ 89.7 µg/mL); remaining at 0.5 h, 1 µM [12]: 75%; remaining at 0.5 h, 1 µM [13]: 79%; fraction unbound [14]: 0.087; fraction unbound [15]: 0.072; Papp [16]: 40 ×10⁻⁶ cm/s; Papp [17]: 40 ×10⁻⁶ cm/s; clearance [18]: 18 mL/min/kg; Vd [19]: 3.05 L/kg; half-life [20]: 2.8 h; MRT [21]: 2.85 h; AUC/dose [22]: 0.59 µM·kg·h/mg; Cmax/dose [23]: 0.235 µM·kg/mg; bioavailability [24]: 30%; concentration at 4 h [25]: 3.8 nM; concentration at 4 h [26]: 12 nM; concentration at 4 h [27]: 18 nM; Drug uptake [28]: Dose-dependent effect
9 |  |  | 4.8 | 2.1 | 3.9 | 5.2 | CN1C(=O)CCC1c1cc2[nH]c(-c3ccc(C(C)(C)O)cn3)cc2cc1Oc1ccc(S(C)(=O)=O)nc1 (stereo in doubt; 4) [listing 1 of 2 here] | 
10 | 764 | 174 |  |  |  |  | CN1C(=O)CCC1c1cc2[nH]c(-c3ccc(C(F)(F)F)cn3)cc2cc1Oc1ccc(S(C)(=O)=O)nc1 (stereo in doubt; 5) | 
11 | 581 | 132 |  |  |  |  | CN1C(=O)CCC1c1cc2[nH]c(-c3ccc(C(C)(C)O)cn3)cc2cc1Oc1ccc(S(C)(=O)=O)nc1 (stereo in doubt; 4-en) | 
12 | 739 | 173 |  |  |  |  | CN1C(=O)CCC1c1cc2[nH]c(-c3ccc(C(C)(C)O)cn3)cc2cc1Oc1ccc(S(C)(=O)=O)nc1 (stereo in doubt; 4) [listing 2 of 2 here] | 
